Measured values from ChEMBL document CHEMBL3217723, “Optimizing PK properties of cyclic peptides: the effect of side chain substitutions on permeability and clearance()” (Medchemcomm, 2012).
Where a SMILES comes first, the peptide text is derived from it. [ ]: non-standard residue; d: D form. The star is where a group is joined. NMeAbu(4-morpholino) = CN[C@@H](CCN1CCOCC1)C(=O)O; NMeY = CN[C@@H](Cc1ccc(O)cc1)C(=O)O; NMeCha = CN[C@@H](CC1CCCCC1)C(=O)O; NMeF = CN[C@@H](Cc1ccccc1)C(=O)O; NMeI = CC[C@H](C)[C@H](NC)C(=O)O; NMeD = CN[C@@H](CC(=O)O)C(=O)O; dNMeL = CN[C@H](CC(C)C)C(=O)O; Morpholide = C1CN(*)CCO1; NMeA = CN[C@@H](C)C(=O)O; Piperidide = C1CCN(*)CC1

Experiments:
[1] = Intrinsic clearance in human liver microsomes by LC-MS/MS analysis; format: ADME; settings: read-out: CLH
Procedure, shortened: (§1)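 Compound at 1 µM with liver microsomes (CYP 0.25 µM) in 0.1 M potassium phosphate, pH 7.4, at 37 °C. Final solvent was 0.975% acetonitrile and 0.025% DMSO. Mix prewarmed 5 min, then started with 1.3 mM NADPH; no-NADPH controls were run. Sampled at 0–60 min into acetonitrile and followed by LC-MS/MS for substrate loss. T1/2 was scaled to CLint by the well-stirred model.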

[2] = Lipophilicity, log D of the compound at pH 7.4 by shake-flask method; format: physicochemical; settings: buffer
[3] = Terminal elimination half life in Wistar-Han rat at 1.48 mg/kg, iv; format: ADME, organism-based; set-up: dose 1.48 mg/kg, route intravenous; settings: in vivo, read-out: beta t1/2 (converted)
Procedure, shortened: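 Jugular vein-cannulated male Wistar-Hannover rats (230–250 g, n = 3) received a tail-vein bolus over 30 s. Vehicle depended on compound: SEDDS/dextrose or propylene glycol/20 mM sodium phosphate pH 7.4. Blood was drawn at 0.03–24 h into K2EDTA and the plasma analyzed by LC-MS/MS. Non-compartmental analysis gave T1/2 = 0.693/|terminal ln-slope|.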

[4] = Cmax in male Wistar-Han rat at 10 mg/kg, po; format: ADME, organism-based; set-up: dose 10 mg/kg, route oral; settings: in vivo
[5] = Drug excretion in male Wistar-Han rat urine; format: ADME; settings: read-out: Drug excretion
[6] = AUC (0 to infinity) in male Wistar-Han rat at 1.48 mg/kg, iv; format: ADME, organism-based; set-up: time infinity, dose 1.48 mg/kg, route intravenous; settings: plasma
Procedure, shortened: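 Jugular vein-cannulated male Wistar-Hannover rats (230-250 g), n = 3, fed ad libitum; 30 s tail-vein injection in 10% SEDDS:90% sterile dextrose, 1:1 propylene glycol:20 mM sodium phosphate (pH 7.4), or 10% propylene glycol:90% 20 mM sodium phosphate (pH 7.4). Blood via cannula to 24 h, K2EDTA plasma, LC-MS/MS against standard curve; non-compartmental AUC0-∞ by linear trapezoid rule.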

[7] = AUC (0 to infinity) in male Wistar-Han rat at 10 mg/kg, po; format: ADME, organism-based; set-up: time infinity, dose 10 mg/kg, route oral; settings: plasma
Procedure, shortened: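 Jugular vein-cannulated male Wistar-Hannover rats (230-250 g), n = 3, fasted overnight and fed after the 4 h sample; oral dosing in the i.v. formulations, except the SEDDS formulation used 90% water. Serial blood 0.083–24 h, K2EDTA plasma, LC-MS/MS against standard curve; non-compartmental AUC0-∞ by linear trapezoid rule.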

[8] = Plasma clearance in male Wistar-Han rat at 1.48 mg/kg, iv; format: ADME, organism-based; set-up: dose 1.48 mg/kg, route intravenous
Procedure, shortened: (§2)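 Jugular vein-cannulated male Wistar-Hannover rats (230-250 g; n = 3) given a 30 s tail-vein bolus in SEDDS/dextrose or propylene glycol/20 mM sodium phosphate (pH 7.4) vehicles. Blood sampled 0.03–24 h via cannula into K2EDTA. Plasma proteins precipitated, LC-MS/MS. Non-compartmental: CLp = dose/AUC0-∞ (linear trapezoid); Vdss; T1/2 = 0.693/terminal log-linear slope.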

[9] = Tmax in male Wistar-Han rat at 10 mg/kg, po; format: ADME, organism-based; set-up: dose 10 mg/kg, route oral; settings: in vivo
[10] = Volume of distribution at steady state in male Wistar-Han rat at 1.48 mg/kg, iv; format: ADME, organism-based; set-up: dose 1.48 mg/kg, route intravenous; settings: in vivo, read-out: Vdss; procedure, shortened: as §2
[11] = Terminal elimination half life in Wistar-Han rat at 10 mg/kg, po; format: ADME, organism-based; set-up: dose 10 mg/kg, route oral; settings: in vivo, read-out: beta t1/2 (converted)
Procedure, shortened: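 Male Wistar-Hannover rats (230–250 g, n = 3), jugular-cannulated, were fasted overnight and dosed by oral gavage. Vehicle depended on compound: SEDDS/water or propylene glycol/sodium phosphate pH 7.4. Blood was collected at 0.083–24 h into K2EDTA and the plasma analyzed by LC-MS/MS. Terminal half-life came from the non-compartmental ln-concentration slope.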

[12] = Intrinsic clearance in rat liver microsomes by LC-MS/MS analysis; format: ADME; settings: read-out: CLH; procedure, shortened: as §1
[13] = Oral bioavailability in male Wistar-Han rat at 10 mg/kg; format: ADME, organism-based; settings: in vivo
Procedure, shortened: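 Male Wistar-Hannover rats (230-250 g, cannulated; n = 3) fasted overnight, fed after the 4 h sample, and dosed orally in the i.v. formulations or 10% SEDDS:90% water. Serial blood sampled 0.083–24 h into K2EDTA. Plasma measured by LC-MS/MS against a standard curve. Cmax and Tmax read from individual profiles; F = oral AUC0-∞ relative to i.v. AUC0-∞.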

[14] = Apparent permeability from apical to basolateral side in human Caco2 cells by LC-MS/MS analysis; format: ADME, cell-based; settings: Caco-2

Structure (SMILES) | CLint scaled [1] [L/h/kg] | logD [2] | other results
CC(C)C[C@@H]1NC(=O)[C@H](Cc2ccc(O)cc2)N(C)C(=O)[C@H]2CCCN2C(=O)[C@H](CC(C)C)NC(=O)[C@H](C)N(C)C(=O)[C@@H](CC(C)C)N(C)C1=O (cyclo(L[dNMeL][NMeA]L[dP][NMeY])) | 11.4 | 3.64 | –
CC(C)C[C@@H]1NC(=O)[C@H](Cc2ccc(O)cc2)N(C)C(=O)[C@H]2CCCN2C(=O)[C@H](CC(C)C)NC(=O)[C@H](CCN2CCOCC2)N(C)C(=O)[C@@H](CC(C)C)N(C)C1=O (cyclo(L[dNMeL][NMeAbu(4-morpholino)]L[dP][NMeY])) | 0.96 | 2.79 | –
CC(C)C[C@@H]1NC(=O)[C@H](Cc2ccc(O)cc2)N(C)C(=O)[C@H]2CCCN2C(=O)[C@H](CC(C)C)NC(=O)[C@H](CC2CCCCC2)N(C)C(=O)[C@@H](CC(C)C)N(C)C1=O (cyclo(L[dNMeL][NMeCha]L[dP][NMeY])) | – | 5.09 | –
CC(C)C[C@@H]1NC(=O)[C@H](Cc2ccc(O)cc2)N(C)C(=O)[C@H]2CCCN2C(=O)[C@H](CC(C)C)NC(=O)[C@H](CC(=O)N2CCOCC2)N(C)C(=O)[C@@H](CC(C)C)N(C)C1=O (cyclo(L[dNMeL][NMeD](Morpholide)L[dP][NMeY])) | 3.42 | 2.78 | –
CC(C)C[C@@H]1NC(=O)[C@H](Cc2ccc(O)cc2)N(C)C(=O)[C@H]2CCCN2C(=O)[C@H](CC(C)C)NC(=O)[C@H](CC(=O)N2CCCCC2)N(C)C(=O)[C@@H](CC(C)C)N(C)C1=O (cyclo(L[dNMeL][NMeD](Piperidide)L[dP][NMeY])) | > 18 | 3.77 | –
CC(C)C[C@@H]1NC(=O)[C@H](Cc2ccc(O)cc2)N(C)C(=O)[C@H]2CCCN2C(=O)[C@H](CC(C)C)NC(=O)[C@H](CC(=O)O)N(C)C(=O)[C@@H](CC(C)C)N(C)C1=O (cyclo(L[dNMeL][NMeD]L[dP][NMeY])) | < 0.48 | 0.477 | half-life [3]: 21.5 min; Cmax [4]: 0.0173 µg/mL; dose excreted [5]: < 1%; AUC(0-inf) [6]: 0.441 µg·h/mL; AUC(0-inf) [7]: 0.0187 µg·h/mL; clearance [8]: 3.38 L/h/kg; Tmax [9]: 46.8 min; Vd [10]: 0.36 L/kg; half-life [11]: 284 min; CLint scaled [12]: < 0.54 L/h/kg; bioavailability [13]: 0.469%; Papp A→B [14]: 3.6 nm/s
CC(C)C[C@@H]1NC(=O)[C@H](Cc2ccc(O)cc2)N(C)C(=O)[C@H]2CCCN2C(=O)[C@H](CC(C)C)NC(=O)[C@H](Cc2ccccc2)N(C)C(=O)[C@@H](CC(C)C)N(C)C1=O (cyclo(L[dNMeL][NMeF]L[dP][NMeY])) | 10.2 | 4.46 | –
CC[C@H](C)[C@H]1C(=O)N[C@@H](CC(C)C)C(=O)N2CCC[C@@H]2C(=O)N(C)[C@@H](Cc2ccc(O)cc2)C(=O)N[C@@H](CC(C)C)C(=O)N(C)[C@H](CC(C)C)C(=O)N1C (cyclo(L[dNMeL][NMeI]L[dP][NMeY])) | > 18 | – | –
